Read-outs that look alike come from different tables or passages of the source.
Legend:
U2OS = assay: MTT cytotoxicity assay, U2OS cells; assay type: cell-based, human; conditions: 72 h, read-out: cytotoxic activity IC50
Method in brief: (§1)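 Human osteosarcoma cells (from ATCC) were seeded at 5 × 10^3 per well and left to attach overnight at 37 °C, 5% CO2. They were then exposed to test compound for 72 h. Medium was replaced with 0.5 mg/mL MTT in culture medium for 2 h at 37 °C, and formazan was dissolved in DMSO. OD was read at 570 nm, survival was calculated as % of untreated control OD, and runs were done in triplicate.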

143B = assay: MTT cytotoxicity assay, 143B cells; assay type: cell-based, human; conditions: 72 h, read-out: cytotoxic activity IC50
Method in brief: as §1

SaOS-2 = assay: MTT cytotoxicity assay, SaOS-2 cells; assay type: cell-based, human; conditions: read-out: cytotoxic activity IC50
Method in brief: as §1

MNNG/HOS = assay: MTT cytotoxicity assay, MNNG/HOS cells; assay type: cell-based, human; conditions: 72 h, read-out: cytotoxic activity IC50
Method in brief: as §1

[1] = system: osteosarcoma cancer cell lines (MNNG/HOS, U2OS, 143B, SaOS-2); assay: MTT cytotoxicity, summary over osteosarcoma cell lines; assay type: cell-based, human; conditions: for IC50: Homo sapiens, 72 h, read-out: IC50 range against all OS cell lines
Method in brief: as §1

[2] = MTT cell viability, normal osteoblast cells hFOB 1.19; assay type: cell-based, human; conditions: human, hFOB 1.19 normal osteoblast cells
Method in brief: (§2)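 Normal human osteoblasts (hFOB 1.19, from ATCC) were exposed to test compound at 0.1, 1.0, 10.0 and 100.0 μM for 72 h. Viability was read by MTT: 0.5 mg/mL for 2 h at 37 °C, DMSO solubilisation, OD at 570 nm. Values are expressed relative to untreated control set at 100%, as mean ± SD (n = 3).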

human IMPDH1 = human IMPDH1 (Homo sapiens, UniProt P20839); assay: IMPDH1 inhibitory assay; assay type: biochemical
Chain of human IMPDH1 (P20839 whole entry): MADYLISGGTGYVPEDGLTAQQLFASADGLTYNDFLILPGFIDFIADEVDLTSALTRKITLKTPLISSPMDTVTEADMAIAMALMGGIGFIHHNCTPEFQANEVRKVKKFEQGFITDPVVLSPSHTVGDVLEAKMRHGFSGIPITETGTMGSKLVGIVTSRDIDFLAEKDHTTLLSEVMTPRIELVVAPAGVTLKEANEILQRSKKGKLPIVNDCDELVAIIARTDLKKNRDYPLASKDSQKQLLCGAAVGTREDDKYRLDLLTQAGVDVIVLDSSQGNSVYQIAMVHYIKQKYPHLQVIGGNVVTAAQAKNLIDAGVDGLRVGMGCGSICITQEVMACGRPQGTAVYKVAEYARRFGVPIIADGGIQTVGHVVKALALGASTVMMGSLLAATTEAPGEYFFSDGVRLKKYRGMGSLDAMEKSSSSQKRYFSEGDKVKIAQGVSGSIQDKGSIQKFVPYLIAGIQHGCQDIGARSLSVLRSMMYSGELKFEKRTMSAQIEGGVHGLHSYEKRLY

hFOB 1.19 = assay: MTT cell viability, normal osteoblast cells hFOB 1.19; assay type: cell-based, human; conditions: at the tested concentrations (0.1-100 μM), in words
Method in brief: as §2

human IMPDH2 = human IMPDH2 (Homo sapiens, UniProt P12268); assay: IMPDH2 inhibitory assay; assay type: biochemical

## COc1c(C)c2c(c(O)c1C/C=C(\C)CCC(=O)O[Si](C(C)C)(C(C)C)C(C)C)C(=O)OC2 [Compound 4c, Triisopropylsilyl (E)-6-(4-Hydroxy-6-methoxy-7-methyl-3-oxo-1,3-dihydroisobenzofuran-5-yl)-4-methylhex-4-enoate]
U2OS; Homo sapiens, U2OS
  IC50: 0.92 µM
143B; Homo sapiens, 143B
  IC50: 35 ± 9.9 µM
SaOS-2; Homo sapiens, SAOS-2, 72 h
  IC50: 5.5 ± 1.51 µM
MNNG/HOS; Homo sapiens, HOS
  IC50: 5.7 ± 0.71 µM

## COc1c(C)c2c(c(O[Si](C)(C)C(C)(C)C)c1C/C=C(\C)CCC(=O)O[Si](C)(C)C(C)(C)C)C(=O)OC2 [Compound 2a, tert-Butyldimethylsilyl (E)-6-(4-((tert-Butyldimethylsilyl)oxy)-6-methoxy-7-methyl-3-oxo-1,3-dihydroisobenzofuran-5-yl)-4-methylhex-4-enoate]
U2OS; Homo sapiens, U2OS
  IC50: 3.8 ± 0.88 µM
143B; Homo sapiens, 143B
  IC50: 4.12 ± 0.28 µM
[1]
  IC50: 1.36 to 5.43 µM
SaOS-2; Homo sapiens, SAOS-2, 72 h
  IC50: 5.43 ± 2.87 µM
MNNG/HOS; Homo sapiens, HOS
  IC50: 1.36 ± 0.76 µM

## COc1c(C)c2c(c(O[Si](c3ccccc3)(c3ccccc3)C(C)(C)C)c1C/C=C(\C)CCC(=O)ON1C(=O)c3ccccc3C1=O)C(=O)OC2 [Compound 5a, 1,3-Dioxoisoindolin-2-yl (E)-6-(4-((tert-Butyldiphenylsilyl)oxy)-6-methoxy-7-methyl-3-oxo-1,3-dihydroisobenzofuran-5-yl)-4-methylhex-4-enoate]
U2OS; Homo sapiens, U2OS
  IC50: 10.2 ± 3.89 µM
143B; Homo sapiens, 143B
  IC50: 31 ± 1.41 µM
SaOS-2; Homo sapiens, SAOS-2, 72 h
  IC50: 12 µM
MNNG/HOS; Homo sapiens, HOS
  IC50: 19.5 ± 3.54 µM

## COc1c(C)c2c(c(O)c1C/C=C(\C)CCC(=O)O)C(=O)OC2 [MPA 1, Mycophenolic acid, reference compound]
U2OS; Homo sapiens, U2OS
  IC50: 0.68 ± 0.04 µM
143B; Homo sapiens, 143B
  IC50: 1.55 ± 0.49 µM
[2]
  viability at 72 h, 0.1 µM: 74.3 ± 4.24%
  viability at 72 h, 1 µM: 20.1 ± 1.41%
  viability at 72 h, 10 µM: 7.13 ± 0.67%
  viability at 72 h, 100 µM: 3.38 ± 3.4%
[1]
  IC50: 0.64 to 4 µM
SaOS-2; Homo sapiens, SAOS-2, 72 h
  IC50: 4 ± 0.28 µM
Human IMPDH1
  Ki: 0.136 µM
MNNG/HOS; Homo sapiens, HOS
  IC50: 0.64 ± 0.08 µM

## (E)-6-(4-((tert-Butyldimethylsilyl)oxy)-6-methoxy-7-methyl-3-oxo-1,3-dihydroisobenzofuran-5-yl)-4-methylhex-4-enoic acid [Compound 3b]
U2OS; U2OS cells, MTT
  IC50: 2.96 ± 2.32 µM
143B; 143B cells, MTT
  IC50: 4.74 ± 0.76 µM
SaOS-2; SaOS cells, MTT, 72 h
  IC50: 4.58 ± 1.05 µM
MNNG/HOS; MNNG cells, MTT
  IC50: 1.15 ± 0.35 µM

## COc1c(C)c2c(c(O)c1C/C=C(\C)CCC(=O)ON1C(=O)c3ccccc3C1=O)C(=O)OC2 [Compound 6a, 1,3-Dioxoisoindolin-2-yl (E)-6-(4-Hydroxy-6-methoxy-7-methyl-3-oxo-1,3-dihydroisobenzofuran-5-yl)-4-methylhex-4-enoate]
U2OS; Homo sapiens, U2OS
  IC50: 1.38 ± 0.6 µM
143B; Homo sapiens, 143B
  IC50: 4.85 ± 1.48 µM
SaOS-2; Homo sapiens, SAOS-2, 72 h
  IC50: 6.9 µM

## COc1c(C)c2c(c(O)c1C/C=C(\C)CCC(=O)OCCc1ccc(F)cc1)C(=O)OC2 [Compound 6b, 4-Fluorophenethyl (E)-6-(4-Hydroxy-6-methoxy-7-methyl-3-oxo-1,3-dihydroisobenzofuran-5-yl)-4-methylhex-4-enoate]
U2OS; Homo sapiens, U2OS
  IC50: 7 ± 2.12 µM
143B; Homo sapiens, 143B
  IC50: 2 ± 0.14 µM
SaOS-2; Homo sapiens, SAOS-2, 72 h
  IC50: 5.75 ± 1.06 µM

## COc1c(C)c2c(c(O)c1C/C=C(\C)CCC(=O)O[Si](c1ccccc1)(c1ccccc1)c1ccccc1)C(=O)OC2 [Compound 2d, Triphenylsilyl (E)-6-(4-Hydroxy-6-methoxy-7-methyl-3-oxo-1,3-dihydroisobenzofuran-5-yl)-4-methylhex-4-enoate]
U2OS; Homo sapiens, U2OS
  IC50: 1.01 ± 0.4 µM
143B; Homo sapiens, 143B
  IC50: 1.65 ± 0.26 µM
[2]
  viability at 72 h, 0.1 µM: 93.9 ± 1.01%
  viability at 72 h, 1 µM: 92 ± 1.78%
  viability at 72 h, 10 µM: 84.5 ± 2.95%
  viability at 72 h, 100 µM: 73.3 ± 1.39%
hFOB 1.19
  cytotoxicity to human normal osteoblast cells (hFOB 1.19): low cytotoxicity
Human IMPDH2
  Ki: 1.8 µM
[1]; 143B and SaOS cell lines, versus 2e
  fold more potent than carbon compound 2e: 2 to 3 fold
[1]
  IC50: 0.64 to 2.27 µM
SaOS-2; Homo sapiens, SAOS-2, 72 h
  IC50: 2.27 ± 0.68 µM
Human IMPDH1; read-out: Ki,app (apparent tight-binding inhibition constant), IMPDH1, IMP 100 μM, NAD+ 200 μM, NO = No inhibition observed
  Ki: > 100 µM
MNNG/HOS; Homo sapiens, HOS
  IC50: 0.64 ± 0.15 µM

## COc1c(C)c2c(c(O)c1C/C=C(\C)CCC(=O)O[Si](c1ccccc1)(c1ccccc1)C(C)(C)C)C(=O)OC2 [Compound 4b, tert-Butyldiphenylsilyl (E)-6-(4-Hydroxy-6-methoxy-7-methyl-3-oxo-1,3-dihydroisobenzofuran-5-yl)-4-methylhex-4-enoate]
U2OS; Homo sapiens, U2OS
  IC50: 1.85 ± 0.07 µM
143B; Homo sapiens, 143B
  IC50: 6.8 ± 1.41 µM
SaOS-2; Homo sapiens, SAOS-2, 72 h
  IC50: 1.85 ± 0.35 µM
MNNG/HOS; Homo sapiens, HOS
  IC50: 13 ± 4.24 µM

## COc1c(C)c2c(c(O)c1C/C=C(\C)CCC(=O)OC(c1ccccc1)(c1ccccc1)c1ccccc1)C(=O)OC2 [Compound 2e, Trityl (E)-6-(4-Hydroxy-6-methoxy-7-methyl-3-oxo-1,3-dihydroisobenzofuran-5-yl)-4-methylhex-4-enoate]
U2OS; Homo sapiens, U2OS
  IC50: 0.98 ± 0.035 µM
143B; Homo sapiens, 143B
  IC50: 5.13 ± 1.1 µM
[1]
  IC50: 0.68 to 5.13 µM
SaOS-2; Homo sapiens, SAOS-2, 72 h
  IC50: 4.83 ± 0.5 µM
MNNG/HOS; Homo sapiens, HOS
  IC50: 0.68 ± 0.11 µM

## COc1c(C)c2c(c(O[Si](c3ccccc3)(c3ccccc3)C(C)(C)C)c1C/C=C(\C)CCC(=O)O[Si](c1ccccc1)(c1ccccc1)C(C)(C)C)C(=O)OC2 [Compound 2b, tert-Butyldiphenylsilyl (E)-6-(4-((tert-Butyldiphenylsilyl)oxy)-6-methoxy-7-methyl-3-oxo-1,3-dihydroisobenzofuran-5-yl)-4-methylhex-4-enoate]
U2OS; Homo sapiens, U2OS
  IC50: 2.52 ± 0.96 µM
143B; Homo sapiens, 143B
  IC50: 5.85 ± 0.54 µM
[1]
  IC50: 1.18 to 5.85 µM
SaOS-2; Homo sapiens, SAOS-2, 72 h
  IC50: 5.8 ± 1.15 µM
MNNG/HOS; Homo sapiens, HOS
  IC50: 1.18 ± 0.74 µM

## COc1c(C)c2c(c(O[Si](C(C)C)(C(C)C)C(C)C)c1C/C=C(\C)CCC(=O)O)C(=O)OC2 [Compound 3c, (E)-6-(6-Methoxy-7-methyl-3-oxo-4-((triisopropylsilyl)oxy)-1,3-dihydroisobenzofuran-5-yl)-4-methylhex-4-enoic acid]
U2OS; Homo sapiens, U2OS
  IC50: 3.75 ± 1.06 µM
143B; Homo sapiens, 143B
  IC50: 6.31 ± 0.4 µM
SaOS-2; Homo sapiens, SAOS-2, 72 h
  IC50: 5.44 ± 0.82 µM
MNNG/HOS; Homo sapiens, HOS
  IC50: 2.68 ± 1.02 µM

## COc1ccc(CCOC(=O)CC/C(C)=C/Cc2c(OC)c(C)c3c(c2O[Si](c2ccccc2)(c2ccccc2)C(C)(C)C)C(=O)OC3)cc1 [Compound 5c, 4-Methoxyphenethyl (E)-6-(4-((tert-Butyldiphenylsilyl)oxy)-6-methoxy-7-methyl-3-oxo-1,3-dihydroisobenzofuran-5-yl)-4-methylhex-4-enoate]
U2OS; Homo sapiens, U2OS
  IC50: 10.2 ± 1.06 µM
143B; Homo sapiens, 143B
  IC50: 14.5 ± 4.95 µM
SaOS-2; Homo sapiens, SAOS-2, 72 h
  IC50: 39.5 ± 0.71 µM
MNNG/HOS; Homo sapiens, HOS
  IC50: 43.5 ± 2.12 µM

## COc1c(C)c2c(c(O[Si](C(C)C)(C(C)C)C(C)C)c1C/C=C(\C)CCC(=O)O[Si](C(C)C)(C(C)C)C(C)C)C(=O)OC2 [Compound 2c, Triisopropylsilyl (E)-6-(6-Methoxy-7-methyl-3-oxo-4-((triisopropylsilyl)oxy)-1,3-dihydroisobenzofuran-5-yl)-4-methylhex-4-enoate]
U2OS; Homo sapiens, U2OS
  IC50: 24.43 ± 0.04 µM
143B; Homo sapiens, 143B
  IC50: 63.1 ± 3.2 µM
[1]
  IC50: 6.82 to 63.9 µM
SaOS-2; Homo sapiens, SAOS-2, 72 h
  IC50: 17.4 ± 9.03 µM
MNNG/HOS; Homo sapiens, HOS
  IC50: 6.82 ± 3.51 µM

## COc1c(C)c2c(c(O[Si](C)(C)C(C)(C)C)c1C/C=C(\C)CCC(=O)O)C(=O)OC2 [Compound 3a, (E)-6-(4-((tert-Butyldimethylsilyl)oxy)-6-methoxy-7-methyl-3-oxo-1,3-dihydroisobenzofuran-5-yl)-4-methylhex-4-enoic acid]
U2OS; Homo sapiens, U2OS
  IC50: 2.31 ± 1.26 µM
143B; Homo sapiens, 143B
  IC50: 3.9 ± 0.76 µM
SaOS-2; Homo sapiens, SAOS-2, 72 h
  IC50: 4.55 ± 2.6 µM
MNNG/HOS; Homo sapiens, HOS
  IC50: 0.86 ± 0.2 µM

## COc1ccc(CCOC(=O)CC/C(C)=C/Cc2c(O)c3c(c(C)c2OC)COC3=O)cc1 [Compound 6c, 4-Methoxyphenethyl (E)-6-(4-Hydroxy-6-methoxy-7-methyl-3-oxo-1,3-dihydroisobenzofuran-5-yl)-4-methylhex-4-enoate]
U2OS; Homo sapiens, U2OS
  IC50: 7.35 ± 1.63 µM
143B; Homo sapiens, 143B
  IC50: 2.6 ± 0.28 µM
SaOS-2; Homo sapiens, SAOS-2, 72 h
  IC50: 9 ± 1.41 µM
MNNG/HOS; Homo sapiens, HOS
  IC50: 38 ± 11.3 µM

From paper PMC11843339 (ACS Bio & Med Chem Au, 2024)
